Source: ChEMBL document CHEMBL4049456, “Identification of 4-(Aminomethyl)-6-(trifluoromethyl)-2-(phenoxy)pyridine Derivatives as Potent, Selective, and Orally Efficacious Inhibitors of the Copper-Dependent Amine Oxidase, Lysyl Oxidase-Like 2 (LOXL2)” (J Med Chem, 2017)

Experiments:
[1] = target: T1, Lysyl oxidase homolog 2 (Homo sapiens, UniProt Q9Y4K0); assay: Inhibition of human LOXL2 expressed in CHO cells assessed as reduction of H2O2 production from oxidative deamination of DAP preincubated for 2 hrs followed by substrate addition in presence of 0.1% BSA measured every 2 mins for 1 hr by amplex red reagent-based fluorescence assay; assay type: cell-based
T1 sequence (Q9Y4K0 whole entry): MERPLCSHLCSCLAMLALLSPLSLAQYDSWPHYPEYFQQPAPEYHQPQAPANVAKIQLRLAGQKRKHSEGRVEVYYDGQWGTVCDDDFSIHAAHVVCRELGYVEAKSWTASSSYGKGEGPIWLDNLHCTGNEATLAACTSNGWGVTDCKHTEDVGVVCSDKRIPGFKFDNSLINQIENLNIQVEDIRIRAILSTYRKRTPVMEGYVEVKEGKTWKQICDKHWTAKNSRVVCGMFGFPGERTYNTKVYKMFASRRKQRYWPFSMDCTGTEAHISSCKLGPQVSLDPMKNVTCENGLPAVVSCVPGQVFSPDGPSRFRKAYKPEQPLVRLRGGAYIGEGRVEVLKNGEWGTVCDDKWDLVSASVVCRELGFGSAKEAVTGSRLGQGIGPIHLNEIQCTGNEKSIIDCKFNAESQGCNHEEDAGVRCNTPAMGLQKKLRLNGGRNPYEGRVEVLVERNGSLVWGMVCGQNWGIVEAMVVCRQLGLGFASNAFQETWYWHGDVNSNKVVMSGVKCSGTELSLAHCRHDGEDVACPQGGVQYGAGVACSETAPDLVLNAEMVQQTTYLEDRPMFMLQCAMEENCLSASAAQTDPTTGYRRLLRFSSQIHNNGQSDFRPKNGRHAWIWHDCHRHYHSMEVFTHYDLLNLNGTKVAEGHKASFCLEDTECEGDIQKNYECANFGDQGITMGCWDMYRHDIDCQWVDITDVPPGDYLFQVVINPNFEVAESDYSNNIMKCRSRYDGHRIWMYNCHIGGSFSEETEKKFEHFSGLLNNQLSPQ

[2] = target: T2, Lysyl oxidase homolog 2 (Homo sapiens) (UniProt Q9Y4K0); assay: Irreversible inhibition of human LOXL2 assessed as reduction of H2O2 production from oxidative deamination of DAP at 1000 times IC50 preincubated for 2 hrs followed by compound washout and subsequent incubation for 2 hrs prior to substrate addition measured every 2 mins for 40 mins by amplex red reagent-based fluorescence assay relative to control
T2 sequence (whole entry): T1 sequence (Q9Y4K0 whole entry)
Method in brief: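 Wells were washed repeatedly with PBS and equilibrated for 2 h. Recovered activity was then compared with nonwashed controls.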

[3] = Cmax in C57BL/6 mouse lung at 30 mg/kg, po by LC-MS/MS analysis; assay type: ADME, organism-based; parameters: dose 30 mg/kg, route oral
Method in brief: (§1)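 Normal C57BL/6 mice, n = 3 per time point, received a single oral 30 mg/kg dose formulated in 0.5% methylcellulose.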

[4] = target: T1, Lysyl oxidase homolog 2; assay: Inhibition of human LOXL2 expressed in CHO cells assessed as reduction of H2O2 production from oxidative deamination of DAP preincubated for 2 hrs followed by substrate addition measured every 2 mins for 1 hr by amplex red reagent-based fluorescence assay; assay type: cell-based
[5] = Cmax in C57BL/6 mouse plasma at 30 mg/kg, po by LC-MS/MS analysis; assay type: ADME, organism-based; parameters: dose 30 mg/kg, route oral; method in brief: as §1
[6] = target: T2, Lysyl oxidase homolog 2 (Homo sapiens); assay: Irreversible inhibition of human LOXL2 assessed as catalytic activity preincubated for 2 hrs followed by substrate addition measured every 2 mins for 1 hr by amplex red reagent-based fluorescence assay relative to control; parameters: concentration or dose not given beside the values
[7] = target: T1, Lysyl oxidase homolog 2; assay: Inhibition of recombinant human LOXL2 expressed in human whole blood assessed as reduction of H2O2 production from oxidative deamination of DAP preincubated for 2 hrs followed by substrate addition measured every 2 mins for 1 hr by amplex red reagent-based fluorescence assay
[8] = Protein binding in human plasma; assay type: ADME, cell-free; details: read-out: PPB (converted)

| Compound | IC50 [1] [µM] | inhibition [2] [%] | Cmax [3] [nM] | IC50 [4] [µM] | Cmax [5] [nM] | inhibition [6] [%] | IC50 [7] [µM] | fraction unbound [8] |
| --- | --- | --- | --- | --- | --- | --- | --- | --- |
| Cl.NCc1cc(Oc2cccc(C(=O)NC[C@@H](O)CO)c2)nc(C(F)(F)F)c1 | 0.088 | 77 | 1920 | 0.077 | 2770 | 96 | 0.55 | – |
| COCCNC(=O)c1cccc(Oc2cc(CN)ccn2)c1 | 0.29 | – | – | 0.16 | – | – | 2.9 | – |
| COCCNC(=O)c1ccc(Oc2cc(CN)ccn2)cc1 | 1.5 | – | – | 0.5 | – | – | 30 | – |
| NCc1ccnc(Oc2cccc(C(=O)Nc3ccc(C(=O)O)cc3)c2)c1 | 0.3 | – | – | 0.081 | – | – | 1.4 | – |
| Cl.NCc1cc(Oc2cccc(C(=O)Nc3ccccc3)c2)nc(C(F)(F)F)c1 | 0.062 | 88 | 10300 | 0.042 | 860 | 98 | 2.9 | 0.04 |
| NCc1cc(O[C@H]2CCCN(C(=O)Nc3ccccc3)C2)nc(C(F)(F)F)c1 | 0.16 | – | 30000 | 0.13 | 1900 | – | 2 | – |
| NCc1ccnc(OC2CCCCC2)c1 | 1.8 | – | – | 0.85 | – | – | 29 | – |
| COc1ccc(NC(=O)c2cccc(Oc3cc(CN)ccn3)c2)cc1 | 0.16 | – | – | 0.053 | – | – | 1.8 | – |
| CONC(=O)c1cccc(Oc2cc(CN)cc(C(F)(F)F)n2)c1.Cl | 0.14 | – | 8780 | 0.096 | 630 | – | 0.84 | – |
| NCc1ccnc(Oc2ccc(C(=O)Nc3ccccc3)cc2)c1 | 0.75 | – | – | 0.27 | – | – | 39 | – |
| NCc1cc(O[C@@H]2CCCN(C(=O)Nc3ccccc3)C2)nc(C(F)(F)F)c1 | 0.62 | – | – | 0.57 | – | – | 40 | – |
| Cl.NCc1cc(Oc2cccc(C(=O)N3CC[C@@H](O)C3)c2)nc(C(F)(F)F)c1 | 0.15 | 75 | 9130 | 0.11 | 5130 | 95 | 0.91 | – |
| Cl.Cl.NCc1cc(Oc2cccc(C(=O)N3CC[C@@H](N)C3)c2)nc(C(F)(F)F)c1 | 0.1 | – | 1230 | 0.058 | 670 | – | 0.69 | – |
| Cl.NCc1cc(Oc2cccc(C(=O)NCCn3cnnn3)c2)nc(C(F)(F)F)c1 | 0.08 | 77 | 3460 | 0.043 | 1990 | 97 | 0.28 | – |
| NCc1cc(Oc2cccc(C(=O)NCc3cc4ccccc4s3)c2)nc(C(F)(F)F)c1 | 0.1 | – | – | 0.034 | – | – | 9.9 | – |
| NCc1ccnc(Oc2cccc(C(=O)NCc3cc4ccccc4s3)c2)c1 | 0.11 | – | – | 0.079 | – | – | 1.7 | – |
| NCc1ccnc(Cl)c1 | – | 32 | – | – | – | 93 | – | – |
| N=C(N)c1cccc(CNC(=O)c2cccc(Oc3cc(CN)ccn3)c2)c1 | 0.65 | – | – | 0.18 | – | – | 5.2 | – |
| NCc1ccnc(Oc2cccc(C(=O)Nc3ccc(F)cc3)c2)c1 | 0.13 | – | – | 0.05 | – | – | 1.6 | – |
| Cl.NCc1cc(Oc2cccc(C(=O)NCCS(N)(=O)=O)c2)nc(C(F)(F)F)c1 | 0.062 | 75 | 540 | 0.035 | 1040 | 97 | 0.31 | – |
| NCc1ccnc(Oc2cccc(C(=O)N3CCc4ccccc4C3)c2)c1 | 0.37 | – | – | 0.12 | – | – | 7.9 | – |
| NCc1cc(Oc2cccc(Oc3ccccc3)c2)nc(C(F)(F)F)c1 | 0.27 | – | – | 0.067 | – | – | 23 | – |
| NCc1ccnc(Oc2cccc(C(=O)NCc3ccccc3)c2)c1 | 0.11 | – | – | 0.062 | – | – | 1.4 | – |
| NCc1ccnc(Oc2cccc(C(=O)Nc3ccccc3)c2)c1 | 0.13 | – | – | 0.056 | – | – | 1.3 | – |
